These results are taken from ChEMBL document CHEMBL1138288, “2-phenylimidazopyridines, a new series of Golgi compounds with potent antiviral activity” (J Med Chem, 2007).

Experiment [1] concerns Vaccinia virus. The experiment is described as follows: Antiviral activity against Vaccinia virus-infected Vero cells. It counts as functional, organism-based, Orthopoxvirus vaccinia.
Experiment [2] deals with Murine hepatitis virus. Kind of experiment: Antiviral activity against mouse hepatitis virus-infected NCTC clone-1469 cells. It counts as functional, organism-based. Put shortly: (§1)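 Cells were seeded at about 50 000/well and infected 24 h later at MOI 0.1 or less, with drug added alongside. Once infectivity was evident, cells were washed and stained with methylene blue/carbol fuchsin in methanol for 10 min at room temperature.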

Experiment [3] in a line: Inhibition of IgE production in antigen-sensitized BALB/c mouse spleen cells. It counts as functional, tissue-based.
Experiment [4] has as its system Human alphaherpesvirus 2. The experiment is described as follows: Antiviral activity against HSV2-infected Vero cells. It counts as functional, organism-based.
The test system of experiment [5] is San Angelo virus. Kind of experiment: Antiviral activity against San Angelo virus-infected Vero cells. It counts as functional, organism-based.
Experiment [6] is described as follows: Selectivity ratio, IC50 for vaccinia virus-infected Vero cells to IC50 for inhibition of IgE production in antigen-sensitized BALB/c mouse spleen cells. It counts as functional.
In experiment [7] the test system is Enterovirus. Kind of experiment: Antiviral activity against Rhinovirus-infected HeLa-H1 cells. It counts as functional, organism-based.
Experiment [8] in a line: Selectivity ratio, IC50 HSV2-infected Vero cells to IC50 for inhibition of IgE production in antigen-sensitized BALB/c mouse spleen cells. It counts as functional.
Experiment [9] relates to California encephalitis virus. Kind of experiment: Antiviral activity against California encephalitis virus-infected Vero cells. It counts as functional, cell-based.
Experiment [10] concerns Vesicular stomatitis virus. Kind of experiment: Antiviral activity against VSV-infected Vero cells. It counts as functional, organism-based.
The subject of experiment [11] is Simian virus 40. The experiment is described as follows: Antiviral activity against SV40-infected Vero cells. It counts as functional, organism-based. The conditions noted are these: Betapolyomavirus macacae. Put shortly: as §1
For experiment [12], the system named is Modoc virus. The experiment is described as follows: Antiviral activity against Modoc virus-infected HeLa-H1 cells. It counts as functional, organism-based.
The subject of experiment [13] is Human alphaherpesvirus 2. Kind of experiment: Antiviral activity against HSV2 MS-infected IAF/HA-HO guinea pig assessed as suppression of vesicle formation at 2% applied topically four times a day for 3 days. It counts as functional, organism-based. Put shortly: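 Six hairless guinea pigs were each inoculated at three back sites with HSV-2 MS strain. Sites received drug at 2% in vehicle, vehicle alone, or nothing, rotated between sites so each animal was its own control. Vehicle was 38% Gelucire 44/14, 38% PEG 400, 10% Tween 80 and 10% N-methylpyrrolidinone. Dosing was topical, four times daily at about 2.5 h intervals. Vesicle formation was assessed on day 4 after inoculation.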

[14] abbreviates: California encephalitis virus, Vero.

SMILES strings stand for the structures. pIC50: −log10 of the molar value. Active and inactive are the calls of the source. The rule behind the calls is not given here. Where only a bound is given, the exact number is not on record here.

What is called pIC50 is the negative decadic logarithm of the IC50, by convention in mol/L. For `O=C(Nc1ccccn1)c1ccc2[nH]c(-c3ccc(NC(=O)C45CC6CC(CC(C6)C4)C5)cc3)nc2c1` (stereo in doubt; 1d), the pIC50 was 6.52 in experiment [1] (vero); 7.52 in experiment [2]; 7.92 in experiment [3]; 6.52 in experiment [4] (vero); 6.70 in experiment [5] (vero); 6.70 in [7] (hela-h1). In experiment [9] (vero), this compound showed a negative-log IC50 (pIC50) of 6.70. Moreover, the “Ratio IC50” value in [6] and in experiment [8] was 25 each time.
Regarding `O=C(Nc1ccccn1)c1ccc2[nH]c(-c3ccc(NC(=O)[C@]45CC6CC(C4)[C@@H](O)C(C6)C5)cc3)nc2c1`, the pIC50 is 5.74 in experiment [1] (Orthopoxvirus vaccinia, Vero); less than 5.70 in experiment [10]; 7.00 in [2] (Murine coronavirus); 8.00 in [3] (Mus musculus, BALB/c, Spleen); 5.82 in experiment [4] (Human alphaherpesvirus 2, Vero); 6.87 in experiment [5] (San Angelo virus, Vero). Further, the negative-log IC50 (pIC50) in [7] (Enterovirus, HeLa H1) is 6.70; in experiment [11] it was less than 5.70; in experiment [12] it was 6.40; in experiment [9] (setting [14]), 7.22. In addition, the “Ratio IC50” value in [6] and in experiment [8] was 150 each time.
As to `O=C(Nc1ccc(-c2nc3cc(NC(=O)C45CC6CC(CC(C6)C4)C5)ncc3[nH]2)cc1)C12CC3CC(CC(C3)C1)C2`, the pIC50 is 8.00 in experiment [1] (Orthopoxvirus vaccinia, Vero); less than 5.70 in experiment [10]; 8.10 in experiment [2] (Murine coronavirus); 9.00 in experiment [3] (Mus musculus, BALB/c, Spleen); 8.30 in [4] (Human alphaherpesvirus 2, Vero); 8.22 in experiment [5] (San Angelo virus, Vero). The pIC50 in experiment [7] (Enterovirus, HeLa H1) was 8.00; in [11], less than 5.70; in [12], 7.70; in experiment [9] (setting [14]), 8.22. Further, in experiment [13], the result was Active.
For `CC(=O)OC1C2CC3CC1CC(C(=O)Nc1ccc(-c4nc5cc(C(=O)Nc6ccccn6)ccc5[nH]4)cc1)(C3)C2` (centres undefined), the pIC50 was 5.82 in experiment [1] (Orthopoxvirus vaccinia, Vero); less than 5.70 in experiment [10]; less than 6.22 in experiment [2] (Murine coronavirus); 8.00 in experiment [3] (Mus musculus, BALB/c, Spleen); 6.00 in experiment [4] (Human alphaherpesvirus 2, Vero); 7.22 in [5] (San Angelo virus, Vero). Further, the pIC50 is 6.70 in [7] (Enterovirus, HeLa H1); less than 5.70 in experiment [11]; 6.70 in experiment [12]; 6.89 in experiment [9] (setting [14]). For the same compound, the “Ratio IC50” value in [6] and in experiment [8] was greater than 100 in each case.
